This note sets out measurements from ChEMBL document CHEMBL1926573, “Synthesis, antiproliferative activity and genotoxicity of novel anthracene-containing aminophosphonates and a new anthracene-derived Schiff base” (Bioorg Med Chem, 2012).

In brackets after ≈: the same amount, converted by molar mass. Activity calls are given as the source filed them. The calls are words filed in the database; no cut-off is given here.

Data set [1] has as its system MCF7. Description: Cytotoxicity against human MCF7 cells after 24 hrs by MTT assay. The data set is classed as functional, cell-based. Conditions: MCF7, 24 h. The procedure, abridged:
(§1)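 Human tumor lines were grown in RPMI 1640 (MCF-7, HBL-100) or high-glucose DMEM (others) with 10% FCS at 37.5 °C and 5% CO2. Cells were seeded at 1×10^4/well, allowed to adhere 24 h, then exposed 24 h to 1–0.0681 mg/ml (1.47-fold dilutions) from DMSO stock diluted in PBS, with DMSO ≤1%. Doxorubicin was the reference. MTT-formazan was read at 580 nm. IC50 by non-linear regression; mean ± SD of three experiments.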
In general terms: Tetrazolium dyes change colour on reduction, which living cells bring about.

The subject of data set [2] is MDA-MB-231. Description: Cytotoxicity against human MDA-MB-231 cells after 24 hrs by MTT assay. Type of data set: functional, cell-based. Conditions: MDA-MB-231, 24 h. An outline of the steps: as §1
Data set [3] deals with HepG2. Description: Cytotoxicity against human HepG2 cells after 24 hrs by MTT assay. The data set is classed as functional, cell-based. Conditions: HepG2, 24 h. An outline of the steps:
as §1

Data set [4] has as its system 647-V. Description: Cytotoxicity against human 647V cells after 24 hrs by MTT assay. The data set is classed as functional, cell-based. An outline of the steps: as §1
Data set [5] concerns HeLa. Description: Cytotoxicity against human HeLa cells after 24 hrs by MTT assay. The data set is classed as functional, cell-based. An outline of the steps: as §1
Data set [6] has as its system HBL-100. Description: Cytotoxicity against human HBL100 cells after 24 hrs by MTT assay. Type of data set: functional, cell-based. The settings on record: HBL-100, 24 h. The procedure, abridged: as §1
For data set [7], the system named is HT-29. Description: Cytotoxicity against human HT-29 cells after 24 hrs by MTT assay. Type of data set: functional, cell-based. The settings on record: HT-29, 24 h. An outline of the steps:
as §1

Data set [8] deals with Bone marrow cell. Description: Induction of mitosis in ICR mouse bone marrow cells assessed as mitotic index at 10 mg/kg, ip after 48 hrs. The data set is classed as functional. Conditions: route intraperitoneal. The procedure, abridged:
(§2)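 ICR mice (male and female, 20 ± 1.5 g; 4 males + 4 females per treated group, 10 per control group) given compound ip at 10 or 100 mg/kg; mitomycin C 3.5 mg/kg positive control, 0.9% saline negative control. Colchicine 0.4 mg/kg ip 1 h before femoral marrow harvest at 24 or 48 h. Cells put in 0.075 M KCl (37 °C, 20 min), fixed in methanol–acetic acid 3:1, stained with Giemsa. ≥50 metaphases scored per animal. Mitotic index counted in 1500 cells per animal. Group mean ± SEM, Student's t-test.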

Data set [9] deals with Bone marrow cell. Description: Induction of mitosis in ICR mouse bone marrow cells assessed as mitotic index at 10 mg/kg, ip after 24 hrs. Type of data set: functional. The settings on record: route intraperitoneal. The procedure, abridged:
as §2

Data set [10] has as its system Bone marrow cell. Description: Induction of clastogenic effect in ICR mouse bone marrow cells assessed as chromosomal aberration at 10 mg/kg, ip after 48 hrs. Type of data set: functional. The settings on record: route intraperitoneal. The procedure, abridged: as §2
In data set [11] the test system is HBL-100. Description: Ratio of Doxorubicin IC50 to compound IC50 for human HBL100 cells after 24 hrs by MTT assay. The data set is classed as functional.
Data set [12] has as its system Bone marrow cell. Description: Induction of clastogenic effect in ICR mouse bone marrow cells assessed as chromosomal aberration at 10 mg/kg, ip after 24 hrs. Type of data set: functional. Conditions: route intraperitoneal. The procedure, abridged:
as §2

Data set [13] relates to Bone marrow cell. Description: Induction of clastogenic effect in ICR mouse bone marrow cells assessed as chromosomal aberration at 3.5 mg/kg, ip after 24 hrs. Type of data set: functional. Conditions: route intraperitoneal. The procedure, abridged: as §2
For data set [14], the system named is Bone marrow cell. Description: Induction of mitosis in ICR mouse bone marrow cells assessed as mitotic index at 3.5 mg/kg, ip after 48 hrs. Conditions: route intraperitoneal. Type of data set: functional. An outline of the steps:
as §2

The test system of data set [15] is Bone marrow cell. Description: Induction of clastogenic effect in ICR mouse bone marrow cells assessed as rearrangement in centromere to centromeric fusion at 3.5 mg/kg, ip after 24 hrs. The data set is classed as functional. The settings on record: route intraperitoneal. The procedure, abridged:
as §2

Data set [16] deals with Bone marrow cell. Description: Induction of mitosis in ICR mouse bone marrow cells assessed as mitotic index at 3.5 mg/kg, ip after 24 hrs. Type of data set: functional. Conditions: route intraperitoneal. The procedure, abridged: as §2
Data set [17] deals with Bone marrow cell. Description: Induction of clastogenic effect in ICR mouse bone marrow cells assessed as chromosomal breaks and fragmentation at 3.5 mg/kg, ip after 24 hrs. The data set is classed as functional. The settings on record: route intraperitoneal. An outline of the steps:
as §2

The test system of data set [18] is Bone marrow cell. Description: Induction of clastogenic effect in ICR mouse bone marrow cells assessed as chromosomal aberration at 3.5 mg/kg, ip after 48 hrs. Type of data set: functional. The settings on record: route intraperitoneal. An outline of the steps:
as §2

Data set [19] has as its system Bone marrow cell. Description: Induction of clastogenic effect in ICR mouse bone marrow cells assessed as rearrangement in centromere to centromeric fusion at 10 to 100 mg/kg, ip. The settings on record: dose mg/kg 10-100; route intraperitoneal. Type of data set: functional. An outline of the steps: as §2
Data set [20] concerns Bone marrow cell. Description: Induction of clastogenic effect in ICR mouse bone marrow cells assessed as chromosomal aberration at 100 mg/kg, ip after 48 hrs. Type of data set: functional. Conditions: route intraperitoneal. An outline of the steps:
as §2

Data set [21] deals with Bone marrow cell. Description: Induction of clastogenic effect in ICR mouse bone marrow cells assessed as chromosomal aberration at 100 mg/kg, ip after 24 hrs. The data set is classed as functional. The settings on record: route intraperitoneal. The procedure, abridged:
as §2

A short description of data set [22]: Drug uptake in cytoplasm of human HBL100 cells at non-toxic concentration after 24 hrs by fluorescent microscopic analysis. The data set is classed as ADME, cell-based. Conditions: hbl-100, 24 h. The procedure, abridged: (§3)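 HBL-100 cells were seeded at 1×10^5/ml on diagnostic slides, adhered overnight (37.5 °C, 5% CO2), and exposed 24 h to non-toxic concentrations. Intrinsic anthracene fluorescence was imaged by fluorescence microscopy to locate subcellular distribution.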

Data set [23] deals with Bone marrow cell. Description: Induction of mitosis in ICR mouse bone marrow cells assessed as mitotic index at 100 mg/kg, ip after 24 hrs. Type of data set: functional. The settings on record: route intraperitoneal. An outline of the steps:
as §2

Data set [24] has as its system Bone marrow cell. Description: Induction of mitosis in ICR mouse bone marrow cells assessed as mitotic index at 100 mg/kg, ip after 48 hrs. Conditions: route intraperitoneal. The data set is classed as functional. An outline of the steps: as §2
The subject of data set [25] is Bone marrow cell. Description: Induction of clastogenic effect in ICR mouse bone marrow cells assessed as chromosomal breaks and fragmentation at 10 to 100 mg/kg, ip. The data set is classed as functional. Conditions: dose mg/kg 10-100; route intraperitoneal. The procedure, abridged:
as §2

The subject of data set [26] is Bone marrow cell. Description: Antiproliferative activity in ICR mouse bone marrow cells assessed as inhibition of cell division at 10 to 100 mg/kg, ip measured after 48 hrs. The data set is classed as functional, organism-based. An outline of the steps:
as §2

The nature of data set [27]: Drug uptake in nuclear membrane of human HBL100 cells at non-toxic concentration after 24 hrs by fluorescent microscopic analysis. The data set is classed as ADME, cell membranes. The settings on record: hbl-100, 24 h. An outline of the steps:
as §3

A short description of data set [28]: Drug uptake in nuclei of human HBL100 cells at non-toxic concentration after 24 hrs by fluorescent microscopic analysis. The data set is classed as ADME, cell-based, Nucleus. The settings on record: hbl-100, 24 h. The procedure, abridged: as §3

As to `COc1cccc2c1C(=O)c1c(O)c3c(c(O)c1C2=O)C[C@@](O)(C(=O)CO)C[C@@H]3O[C@H]1C[C@H](N)[C@H](O)[C@H](C)O1.Cl` [DOXORUBICIN HYDROCHLORIDE], the IC50 (in general, the midpoint of a concentration-inhibition curve) in [1] is under 68 µg/mL; in data set [2] it was under 68 µg/mL; in [3], under 68 µg/mL; in data set [4] it was under 68 µg/mL; in data set [5] it was under 68 µg/mL; in data set [6] it was 140 µg/mL. Moreover, it took 580 µg/mL to reach half-maximal inhibition in data set [7] (IC50).

Take `CCOP(=O)(OCC)C(NCc1ccco1)c1c2ccccc2cc2ccccc12` (configuration not stated): the IC50 in data set [1] was determined as 100 µg/mL (≈ 236 µM); in [2], 70 µg/mL (≈ 165 µM); in data set [3] it was 110 µg/mL (≈ 260 µM); in data set [4], 70 µg/mL (≈ 165 µM); in data set [5], 120 µg/mL (≈ 283 µM); in data set [6], 70 µg/mL (≈ 165 µM). Besides, half-maximal inhibition in data set [7] (IC50) was put at 110 µg/mL (≈ 260 µM). Further, the Activity in data set [8] is 10.1 ‰; in [9] it was 15.1 ‰; in [10] it was 4.75%; in data set [12], 6.25%. Besides, the “Ratio IC50” value in data set [11] was determined as 2.

For `CO[C@@]12[C@H](COC(N)=O)C3=C(C(=O)C(C)=C(N)C3=O)N1C[C@@H]1N[C@@H]12` [MITOMYCIN], the Activity was 30.5% in data set [13]; 7.29 ‰ in data set [14]; 24.9% in data set [15]; 5.49 ‰ in data set [16]; 75.1% in data set [17]; 15.8% in data set [18].

Regarding `Cc1ccc(/N=C/c2c3ccccc3cc3ccccc23)cc1`, the half-maximal inhibitory concentration (IC50) stood at 450 µg/mL (≈ 1520 µM) in [1]; 120 µg/mL (≈ 406 µM) in [2]; 180 µg/mL (≈ 609 µM) in [3]; 130 µg/mL (≈ 440 µM) in data set [4]; 170 µg/mL (≈ 576 µM) in data set [5]; 310 µg/mL (≈ 1050 µM) in data set [6]. For the same compound, in data set [7], the IC50 turned out to be 80 µg/mL (≈ 271 µM). Further, the Activity in [19] was 62.17%; in [20], 6.5%; in [8], 8.45 ‰; in data set [9], 12.6 ‰; in [10] it was 5%; in data set [21], 6.57%. Moreover, the Activity in data set [12] was 5.25%; in [23], 10.7 ‰; in data set [24] it was 11.7 ‰; in data set [25] it was 35.6%. In data set [22], the Drug uptake entry is “Active”.

As to `C(=N\Cc1ccco1)/c1c2ccccc2cc2ccccc12`, the IC50 in data set [1] is 260 µg/mL (≈ 911 µM); in [2] it was 450 µg/mL (≈ 1580 µM); in [3], 120 µg/mL (≈ 421 µM); in [4], 80 µg/mL (≈ 280 µM); in data set [5], 360 µg/mL (≈ 1260 µM); in data set [6], 460 µg/mL (≈ 1610 µM). Also, the midpoint of inhibition in [7], the IC50, lay at 200 µg/mL (≈ 701 µM). The Activity in data set [20] was 5.5%; in data set [8] it was 10.2 ‰; in data set [9] it was 11.3 ‰; in data set [10] it was 4.43%; in [21] it was 5.5%; in data set [12], 4.75%. The Activity in data set [23] is 12.4 ‰; in data set [24], 15.2 ‰. Besides, the result in data set [26] was inactive.

Consider `CCOP(=O)(OCC)C(Nc1ccc(C)cc1)c1c2ccccc2cc2ccccc12` (configuration not stated), for which the IC50 was over 2000 µg/mL in data set [1]; over 2000 µg/mL in data set [2]; over 2000 µg/mL in [3]; over 2000 µg/mL in [4]; 1940 µg/mL (≈ 4480 µM) in data set [5]; 730 µg/mL (≈ 1680 µM) in [6]. The compound also came in with a 50% inhibitory concentration (IC50) in [7] of over 2000 µg/mL. In addition, the Activity is 8% in data set [20]; 11.9 ‰ in data set [8]; 13.4 ‰ in data set [9]; 6% in [10]; 8.5% in [21]; 4.75% in data set [12]. Moreover, the figures for the Activity in data set [23] and in [24] were 16.1 ‰ and 11.8 ‰, respectively. Also, the Drug uptake entry in [27] and in [28] was “Active” each time.

Regarding `COP(=O)(OC)C(Nc1ccc(C)cc1)c1c2ccccc2cc2ccccc12` (configuration not stated), the IC50 in data set [1] was 450 µg/mL (≈ 1110 µM); in [2] it was 880 µg/mL (≈ 2170 µM); in data set [3], 830 µg/mL (≈ 2050 µM); in data set [4] it was 600 µg/mL (≈ 1480 µM); in data set [5], over 2000 µg/mL; in data set [6], 20 µg/mL (≈ 49.3 µM). Besides, the 50% inhibitory concentration (IC50) in data set [7] is over 2000 µg/mL. In addition, the Activity in data set [20] is 6%; in data set [8] it was 15.6 ‰; in data set [9], 12.6 ‰; in data set [10], 4.75%; in [21], 5.5%; in [12], 4%. Moreover, the values for the Activity in [23] and in data set [24] were 12 ‰ and 14.1 ‰, respectively. In addition, the result in [26] was inactive.
